According to ChEMBL document CHEMBL1154352, “Toll-like receptor 7 selective synthetic oligoribonucleotide agonists: synthesis and structure-activity relationship studies” (J Med Chem, 2009):
Active and inactive are the calls of the source. No cut-off for these calls is given here.

Assays:
PBMC [1] = assay: Immunomodulatory activity in human PBMC assessed as induction of IL1-beta at 50 ug/ml after 24 hrs; type: functional, cell-based
Method in brief: (§1)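 Human PBMCs plated at 5 × 10^6 cells/mL; compounds dissolved in PBS added at various concentrations, 37 °C for 24 h. Supernatant cytokines/chemokines quantified with human Luminex multiplex kit.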

Homo sapiens [2] = organism: Homo sapiens; assay: Immunostimulatory activity in human mDC assessed as induction of IL12 at 100 ug/ml after 24 hrs; type: functional
Method in brief: (§2)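 Human mDCs isolated from PBMCs by CD19+ B-cell depletion then BDCA1 positive selection; plated at 1 × 10^6 cells/mL, compounds in PBS, 37 °C for 24 h; supernatant cytokines by human Luminex multiplex. Representative of four independent experiments.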

Homo sapiens [3] = organism: Homo sapiens; assay: Immunostimulatory activity in human mDC assessed as induction of IP10 at 100 ug/ml after 24 hrs; type: functional; method in brief: as §2
Homo sapiens [4] = organism: Homo sapiens; assay: Immunostimulatory activity in human pDC assessed as induction of IL6 at 100 ug/ml after 24 hrs; type: functional
Method in brief: (§3)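 Human pDCs plated at 1 × 10^6 cells/mL; compounds in PBS added, 37 °C for 24 h; supernatant cytokines/chemokines by human Luminex multiplex kit.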

PBMC [5] = assay: Immunomodulatory activity in human PBMC assessed as induction of IP10 at 50 ug/ml after 24 hrs; type: functional, cell-based; method in brief: as §1
Homo sapiens [6] = organism: Homo sapiens; assay: Immunostimulatory activity in human mDC assessed as induction of TNFalpha at 100 ug/ml after 24 hrs; type: functional; method in brief: as §2
[7] = molecular target: T1, Toll-like receptor 9 (Mus musculus) (UniProt Q9EQU3); assay: Activation of mouse TLR9 expressed in HEK293 assessed as induction of NF-kappaB activity reporter gene assay; type: cell-based
T1 sequence (whole entry): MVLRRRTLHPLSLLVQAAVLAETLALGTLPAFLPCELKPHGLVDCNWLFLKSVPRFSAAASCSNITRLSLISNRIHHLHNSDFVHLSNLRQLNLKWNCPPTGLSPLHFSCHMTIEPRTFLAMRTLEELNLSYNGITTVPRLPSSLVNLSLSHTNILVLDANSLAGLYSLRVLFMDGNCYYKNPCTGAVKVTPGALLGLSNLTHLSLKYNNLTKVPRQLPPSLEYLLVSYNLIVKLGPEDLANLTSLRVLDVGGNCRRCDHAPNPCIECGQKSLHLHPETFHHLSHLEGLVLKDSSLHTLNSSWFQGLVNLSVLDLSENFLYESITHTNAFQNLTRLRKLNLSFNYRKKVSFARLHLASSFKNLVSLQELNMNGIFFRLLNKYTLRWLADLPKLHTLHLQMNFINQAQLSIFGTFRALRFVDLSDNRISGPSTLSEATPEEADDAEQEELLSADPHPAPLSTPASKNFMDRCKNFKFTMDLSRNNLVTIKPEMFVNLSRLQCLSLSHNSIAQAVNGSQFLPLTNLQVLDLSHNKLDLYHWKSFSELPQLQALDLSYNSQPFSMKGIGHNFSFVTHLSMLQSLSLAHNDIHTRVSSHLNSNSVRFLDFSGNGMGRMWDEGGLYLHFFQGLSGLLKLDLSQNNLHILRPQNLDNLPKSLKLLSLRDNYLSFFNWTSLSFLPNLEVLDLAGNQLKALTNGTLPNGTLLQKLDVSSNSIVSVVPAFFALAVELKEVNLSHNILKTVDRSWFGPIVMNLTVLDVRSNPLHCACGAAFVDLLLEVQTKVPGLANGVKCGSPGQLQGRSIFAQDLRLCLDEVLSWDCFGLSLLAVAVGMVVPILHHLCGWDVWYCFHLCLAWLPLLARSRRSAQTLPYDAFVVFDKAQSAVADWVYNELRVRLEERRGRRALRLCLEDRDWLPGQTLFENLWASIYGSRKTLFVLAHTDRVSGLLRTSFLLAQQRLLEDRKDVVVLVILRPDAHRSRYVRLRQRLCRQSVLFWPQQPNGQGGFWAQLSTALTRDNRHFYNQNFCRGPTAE

PBMC [8] = assay: Immunomodulatory activity in human PBMC assessed as induction of IL12 at 50 ug/ml after 24 hrs; type: functional, cell-based; method in brief: as §1
Homo sapiens [9] = organism: Homo sapiens; assay: Immunostimulatory activity in human pDC assessed as induction of IP10 at 100 ug/ml after 24 hrs; type: functional; method in brief: as §3
PBMC [10] = assay: Immunomodulatory activity in human PBMC assessed as induction of MCP1 at 50 ug/ml after 24 hrs; type: functional, cell-based; method in brief: as §1
PBMC [11] = assay: Immunomodulatory activity in human PBMC assessed as induction of IFNalpha at 50 ug/ml after 24 hrs; type: functional, cell-based; method in brief: as §1
Homo sapiens [12] = organism: Homo sapiens; assay: Immunostimulatory activity in human mDC assessed as induction of IFNalpha at 100 ug/ml after 24 hrs; type: functional; method in brief: as §2
Homo sapiens [13] = organism: Homo sapiens; assay: Immunostimulatory activity in human mDC assessed as induction of IL6 at 100 ug/ml after 24 hrs; type: functional; method in brief: as §2
Homo sapiens [14] = organism: Homo sapiens; assay: Immunostimulatory activity in human pDC assessed as induction of IFNalpha at 100 ug/ml after 24 hrs; type: functional; method in brief: as §3
PBMC [15] = assay: Immunomodulatory activity in human PBMC assessed as induction of IL6 at 50 ug/ml after 24 hrs; type: functional, cell-based; method in brief: as §1
PBMC [16] = assay: Immunomodulatory activity in human PBMC assessed as induction of MIP1beta at 50 ug/ml after 24 hrs; type: functional, cell-based; method in brief: as §1
PBMC [17] = assay: Immunomodulatory activity in human PBMC assessed as induction of IL12 at 100 ug/ml after 24 hrs; type: functional, cell-based; method in brief: as §1
[18] = Metabolic stability in human serum assessed as full length product remaining after 10 mins by HPLC; type: ADME, cell-free; conditions: read-out: Stability
Method in brief: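 About 0.5 A260 units compound in 1% human serum in PBS, 37 °C; aliquot taken at 10 min, analysed by anion-exchange HPLC for percent intact full-length product.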

Homo sapiens [19] = organism: Homo sapiens; assay: Ratio of human TLR7 activity to human TLR8 activity
Method in brief: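 TLR7/TLR8 ratio computed from fold NF-κB (SEAP reporter) activation in HEK293 cells stably expressing human TLR7 versus TLR8, compounds at 50 μg/mL, 18 h exposure; representative of three independent experiments.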

PBMC [20] = assay: Immunomodulatory activity in human PBMC assessed as induction of MIP1alpha at 50 ug/ml after 24 hrs; type: functional, cell-based; method in brief: as §1
PBMC [21] = assay: Immunomodulatory activity in human PBMC assessed as induction of TNFalpha at 50 ug/ml after 24 hrs; type: functional, cell-based; method in brief: as §1

SMILES | Activity (PBMC [1]) [pg/mL] | Activity (Homo sapiens [2]) | Activity (Homo sapiens [3]) | Activity (Homo sapiens [4]) | Activity (PBMC [5]) [pg/mL] | Activity (Homo sapiens [6]) | Activity [7] | Activity (PBMC [8]) [pg/mL] | Activity (Homo sapiens [9]) | Activity (PBMC [10]) [pg/mL] | Activity (PBMC [11]) [pg/mL] | Activity (Homo sapiens [12]) | Activity (Homo sapiens [13]) | Activity (PBMC [15]) [pg/mL] | Activity (PBMC [16]) [pg/mL] | Activity (PBMC [17]) [pg/mL] | remaining at 10 min [18] [%] | Activity (PBMC [20]) [pg/mL] | Activity (PBMC [21]) [pg/mL] | also measured
Nc1ncnc2c1ncn2[C@@H]1O[C@H](CO)[C@@H](OP(=O)(S)OC[C@H]2O[C@@H](n3cnc4c(N)ncnc43)[C@H](O)[C@@H]2OP(=O)(S)OC[C@H]2O[C@@H](n3cnc4c(N)ncnc43)[C@H](O)[C@@H]2OP(=O)(S)OC[C@H]2O[C@@H](n3cnc4c(N)ncnc43)[C@H](O)[C@@H]2OP(=O)(S)OC[C@H]2O[C@@H](n3cnc4c(N)ncnc43)[C@H](O)[C@@H]2OP(=O)(S)OC[C@H]2O[C@@H](n3cnc4c(N)ncnc43)[C@H](O)[C@@H]2OP(=O)(S)OC[C@H]2O[C@@H](n3cnc4c(N)ncnc43)[C@H](O)[C@@H]2OP(=O)(S)OC[C@H]2O[C@@H](n3cnc4c(N)ncnc43)[C@H](O)[C@@H]2OP(=O)(S)OC[C@H]2O[C@@H](n3cnc4c(N)ncnc43)[C@H](O)[C@@H]2OP(=O)(S)OC[C@H]2O[C@@H](n3cnc4c(N)ncnc43)[C@H](O)[C@@H]2OP(=O)(S)OC[C@H]2O[C@@H](n3cnc4c(N)ncnc43)[C@H](O)[C@@H]2OP(=O)(S)OCC(O)COP(=O)(S)O[C@H]2[C@@H](O)[C@H](n3cnc4c(N)ncnc43)O[C@@H]2COP(=O)(S)O[C@H]2[C@@H](O)[C@H](n3cnc4c(N)ncnc43)O[C@@H]2COP(=O)(S)O[C@H]2[C@@H](O)[C@H](n3cnc4c(N)ncnc43)O[C@@H]2COP(=O)(S)O[C@H]2[C@@H](O)[C@H](n3cnc4c(N)ncnc43)O[C@@H]2COP(=O)(S)O[C@H]2[C@@H](O)[C@H](n3cnc4c(N)ncnc43)O[C@@H]2COP(=O)(S)O[C@H]2[C@@H](O)[C@H](n3cnc4c(N)ncnc43)O[C@@H]2COP(=O)(S)O[C@H]2[C@@H](O)[C@H](n3cnc4c(N)ncnc43)O[C@@H]2COP(=O)(S)O[C@H]2[C@@H](O)[C@H](n3cnc4c(N)ncnc43)O[C@@H]2COP(=O)(S)O[C@H]2[C@@H](O)[C@H](n3cnc4c(N)ncnc43)O[C@@H]2COP(=O)(S)O[C@H]2[C@@H](O)[C@H](n3cnc4c(N)ncnc43)O[C@@H]2COP(=O)(S)O[C@H]2[C@@H](O)[C@H](n3cnc4c(N)ncnc43)O[C@@H]2CO)[C@H]1O (stereo partly specified) | 28 | inactive | inactive | inactive | 4 | inactive | inactive | 138 | inactive | 724 | 12 | inactive | inactive | 12 | 83 | 183 | 92 | 43 | 0 | Activity (Homo sapiens [14]): inactive; Activity (Homo sapiens [19]): Active
Nc1ccn([C@@H]2O[C@H](COP(=O)(S)O[C@H]3[C@@H](O)[C@H](n4cnc5c(=O)[nH]c(N)nc54)O[C@@H]3COP(=O)(S)O[C@H]3[C@@H](O)[C@H](n4ccc(=O)[nH]c4=O)O[C@@H]3COP(=O)(S)OCCCO)[C@@H](OP(=O)(S)OC[C@H]3O[C@@H](n4ccc(=O)[nH]c4=O)[C@H](O)[C@@H]3OP(=O)(S)OC[C@H]3O[C@@H](n4cnc5c(=O)[nH]c(N)nc54)[C@H](O)[C@@H]3OP(=O)(S)OC[C@H]3O[C@@H](n4ccc(N)nc4=O)[C@H](O)[C@@H]3OP(=O)(S)OC[C@H]3O[C@@H](n4ccc(=O)[nH]c4=O)[C@H](O)[C@@H]3OP(=O)(S)OC[C@H]3O[C@@H](n4ccc(=O)[nH]c4=O)[C@H](O)[C@@H]3OP(=O)(S)OC[C@H]3O[C@@H](n4cnc5c(=O)[nH]c(N)nc54)[C@H](O)[C@@H]3OP(=O)(S)OC[C@H]3O[C@@H](n4ccc(=O)[nH]c4=O)[C@H](O)[C@@H]3OP(=O)(S)OC[C@H]3O[C@@H](n4cnc5c(=O)[nH]c(N)nc54)[C@H](O)[C@@H]3OP(=O)(S)OCC(O)COP(=O)(S)O[C@H]3[C@@H](O)[C@H](n4cnc5c(=O)[nH]c(N)nc54)O[C@@H]3COP(=O)(S)O[C@H]3[C@@H](O)[C@H](n4ccc(=O)[nH]c4=O)O[C@@H]3COP(=O)(S)O[C@H]3[C@@H](O)[C@H](n4cnc5c(=O)[nH]c(N)nc54)O[C@@H]3COP(=O)(S)O[C@H]3[C@@H](O)[C@H](n4ccc(=O)[nH]c4=O)O[C@@H]3COP(=O)(S)O[C@H]3[C@@H](O)[C@H](n4ccc(=O)[nH]c4=O)O[C@@H]3COP(=O)(S)O[C@H]3[C@@H](O)[C@H](n4ccc(N)nc4=O)O[C@@H]3COP(=O)(S)O[C@H]3[C@@H](O)[C@H](n4cnc5c(=O)[nH]c(N)nc54)O[C@@H]3COP(=O)(S)O[C@H]3[C@@H](O)[C@H](n4ccc(=O)[nH]c4=O)O[C@@H]3COP(=O)(S)O[C@H]3[C@@H](O)[C@H](n4ccc(N)nc4=O)O[C@@H]3COP(=O)(S)O[C@H]3[C@@H](O)[C@H](n4cnc5c(=O)[nH]c(N)nc54)O[C@@H]3COP(=O)(S)O[C@H]3[C@@H](O)[C@H](n4ccc(=O)[nH]c4=O)O[C@@H]3COP(=O)(S)OCCCO)[C@H]2O)c(=O)n1 (stereo partly specified) | 568 | Active | Active | Active | 24 | Active | inactive | 570 | Active | 46700 | 56 | Active | Active | 3980 | 5730 | 715 | 78 | 4760 | 541 | Ratio (Homo sapiens [19]): 0.1
